Experimental data: ChEMBL document CHEMBL1122582, “Pyridonecarboxylic acids as antibacterial agents. 2. Synthesis and structure-activity relationships of 1,6,7-trisubstituted 1,4-dihydro-4-oxo-1,8-naphthyridine-3-carboxylic acids, including enoxacin, a new antibacterial agent” (J Med Chem, 1984)
≈ marks a conversion by molar mass, not a printed value.

How the values were obtained:
Type in all cases: functional
[1] = system: Escherichia coli; experiment: Antibacterial activity against Escherichia coli NIHJ JC-2
Method in brief: (§1)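 Twofold agar dilution on Mueller-Hinton agar (pH 7.4). Inocula of approximately 10⁶ colony-forming units; growth read after 20-h incubation at 37 °C. MIC is given in micrograms per milliliter.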

[2] = system: Pseudomonas aeruginosa; experiment: Antibacterial activity against Pseudomonas aeruginosa Tsuchijima; method in brief: as §1
[3] = system: Staphylococcus aureus; experiment: Antibacterial activity against Staphylococcus aureus 209PJC-1; method in brief: as §1
[4] = system: Escherichia coli; experiment: Median effective dose against Escherichia coli P-5101 causing systemic infections
Method in brief: (§2)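 Male Std-ddY mice (20 ± 2 g), groups of 10 or more, infected ip with E. coli P-5101 (9×10^6 cells). Compounds were suspended in 0.2% sodium carboxymethylcellulose and dosed orally at 0 and 6 h postinfection. Survival was scored after 1 week and the ED50 derived in mg/kg.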

[5] = system: Pseudomonas aeruginosa; experiment: Median effective dose against Pseudomonas aeruginosa 12 causing systemic infections
Method in brief: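 Male Std-ddY mice (20 ± 2 g), groups of 10 or more, infected ip with P. aeruginosa 12 (4×10^3 cells). Compounds were suspended in 0.2% sodium carboxymethylcellulose and given orally at 0 and 6 h postinfection. Survival was scored after 1 week and the ED50 derived in mg/kg.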

[6] = system: Escherichia coli; experiment: Median effective dose against Escherichia coli P-5101 causing systemic infections.; method in brief: as §2
[7] = system: Staphylococcus aureus; experiment: Median effective dose against Staphylococcus aureus 50774 causing systemic infections
Method in brief: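 Systemic infection given iv with S. aureus 50774 (5×10^8 cells) to male Std-ddY mice (20 ± 2 g), 10 or more per group. Oral dosing of compound suspended in 0.2% sodium carboxymethylcellulose at 0 and 6 h postinfection. ED50 in mg/kg from survival scored after 2 weeks.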

CCn1cc(C(=O)O)c(=O)c2cc(F)c(N)nc21
MIC [1]: 1.56 µg/mL (≈ 6.21 µM) | MIC [2]: 50 µg/mL (≈ 199 µM) | MIC [3]: > 100 µg/mL

CCn1cc(C(=O)O)c(=O)c2cc(F)c(N3CCCNCC3)nc21
MIC [1]: 0.78 µg/mL (≈ 2.33 µM) | MIC [2]: 1.56 µg/mL (≈ 4.67 µM) | MIC [3]: 1.56 µg/mL (≈ 4.67 µM)

CCn1cc(C(=O)O)c(=O)c2cc(F)c(NCCN)nc21
MIC [1]: 6.25 µg/mL (≈ 21.2 µM) | MIC [2]: 50 µg/mL (≈ 170 µM) | MIC [3]: 25 µg/mL (≈ 85 µM)

CCn1cc(C(=O)O)c(=O)c2cc(F)c(N3CCN(C=O)CC3)nc21
MIC [1]: 1.56 µg/mL (≈ 4.48 µM) | MIC [2]: 12.5 µg/mL (≈ 35.9 µM) | MIC [3]: 3.13 µg/mL (≈ 8.99 µM)

CCn1cc(C(=O)O)c(=O)c2cc(F)c(N3CCCCC3)nc21
MIC [1]: 6.25 µg/mL (≈ 19.6 µM) | MIC [2]: 12.5 µg/mL (≈ 39.1 µM) | MIC [3]: 0.78 µg/mL (≈ 2.44 µM)

CCn1cc(C(=O)O)c(=O)c2cnc(N3CCNCC3)nc21 [PIPEMIDIC ACID]
ED50 [4]: 12.8 mg/kg | MIC [2]: 6.25 µg/mL (≈ 20.6 µM) | MIC [3]: 6.25 µg/mL (≈ 20.6 µM) | ED50 [5]: 70.8 mg/kg

CCn1cc(C(=O)O)c(=O)c2cc(F)c(N3CCN(Cc4ccccc4)CC3)nc21
MIC [1]: 6.25 µg/mL (≈ 15.2 µM) | MIC [2]: 12.5 µg/mL (≈ 30.5 µM) | MIC [3]: 0.78 µg/mL (≈ 1.9 µM)

CCn1cc(C(=O)O)c(=O)c2cc([N+](=O)[O-])c(N3CCN(C)CC3)nc21
MIC [1]: 3.13 µg/mL (≈ 8.66 µM) | MIC [2]: 50 µg/mL (≈ 138 µM) | MIC [3]: 12.5 µg/mL (≈ 34.6 µM)

CCn1cc(C(=O)O)c(=O)c2cc(F)c(N3CCOCC3)nc21
MIC [1]: 3.13 µg/mL (≈ 9.74 µM) | MIC [2]: 6.25 µg/mL (≈ 19.5 µM) | MIC [3]: 1.56 µg/mL (≈ 4.86 µM)

CN1CCN(c2nc3c(cc2F)c(=O)c(C(=O)O)cn3CCF)CC1
MIC [1]: 0.2 µg/mL (≈ 0.568 µM) | MIC [2]: 1.56 µg/mL (≈ 4.43 µM) | MIC [3]: 0.78 µg/mL (≈ 2.21 µM)

CCn1cc(C(=O)O)c(=O)c2cc(F)c(N3CCN(c4ccccc4)CC3)nc21
MIC [1]: 12.5 µg/mL (≈ 31.5 µM) | MIC [2]: > 100 µg/mL | MIC [3]: 6.25 µg/mL (≈ 15.8 µM)

CCn1cc(C(=O)O)c(=O)c2cc(N)c(N3CCCC3)nc21
MIC [1]: > 100 µg/mL | MIC [2]: > 100 µg/mL | MIC [3]: > 100 µg/mL

O=C(O)c1cn(C(F)F)c2nc(N3CCNCC3)c(F)cc2c1=O
MIC [1]: 0.78 µg/mL (≈ 2.28 µM) | MIC [2]: 6.25 µg/mL (≈ 18.3 µM) | MIC [3]: 6.25 µg/mL (≈ 18.3 µM)

CCn1cc(C(=O)O)c(=O)c2cc(N)c(N3CCNCC3)nc21
MIC [1]: 3.13 µg/mL (≈ 9.86 µM) | MIC [2]: 6.25 µg/mL (≈ 19.7 µM) | MIC [3]: > 100 µg/mL

CCn1cc(C(=O)O)c(=O)c2cc(Cl)c(N3CCCC3)nc21
MIC [1]: > 100 µg/mL | MIC [2]: > 100 µg/mL | MIC [3]: 12.5 µg/mL (≈ 38.8 µM)

CCn1cc(C(=O)O)c(=O)c2cc(F)c(N3CCNCC3)nc21 [ENOXACIN]
MIC [1]: 0.2 µg/mL (≈ 0.624 µM) | MIC [2]: 0.78 µg/mL (≈ 2.44 µM) | MIC [3]: 0.78 µg/mL (≈ 2.44 µM)

CCn1cc(C(=O)O)c(=O)c2cc([N+](=O)[O-])c(N3CCNCC3)nc21
MIC [1]: 6.25 µg/mL (≈ 18 µM) | MIC [2]: 25 µg/mL (≈ 72 µM) | MIC [3]: 6.25 µg/mL (≈ 18 µM)

CCN1CCN(c2nc3c(cc2F)c(=O)c(C(=O)O)cn3CC)CC1
MIC [1]: 0.78 µg/mL (≈ 2.24 µM) | MIC [2]: 3.13 µg/mL (≈ 8.98 µM) | MIC [3]: 0.78 µg/mL (≈ 2.24 µM)

CCn1cc(C(=O)O)c(=O)c2ccc(C)nc21 [NALIDIXIC ACID]
MIC [1]: 1.56 µg/mL (≈ 6.72 µM) | MIC [2]: 50 µg/mL (≈ 215 µM)

CCn1cc(C(=O)O)c(=O)c2cc(F)c(N3CCSCC3)nc21
MIC [1]: 3.13 µg/mL (≈ 9.28 µM) | MIC [2]: 12.5 µg/mL (≈ 37.1 µM) | MIC [3]: 1.56 µg/mL (≈ 4.62 µM)

CCn1cc(C(=O)O)c(=O)c2cc(F)c(N3CCCCCC3)nc21
MIC [1]: 6.25 µg/mL (≈ 18.7 µM) | MIC [2]: 50 µg/mL (≈ 150 µM) | MIC [3]: 3.13 µg/mL (≈ 9.39 µM)

CCn1cc(C(=O)O)c(=O)c2cc(F)c(N3CCN(C(C)=O)CC3)nc21
MIC [1]: 3.13 µg/mL (≈ 8.64 µM) | MIC [2]: 50 µg/mL (≈ 138 µM) | MIC [3]: 3.13 µg/mL (≈ 8.64 µM)

CCn1cc(C(=O)O)c(=O)c2ccc(N3CCN(C)CC3)nc21
MIC [1]: 6.25 µg/mL (≈ 19.8 µM) | MIC [2]: 25 µg/mL (≈ 79 µM) | MIC [3]: 25 µg/mL (≈ 79 µM)

CCn1cc(C(=O)O)c(=O)c2cc(Cl)c(N3CCN(C)CC3)nc21
MIC [1]: 1.56 µg/mL (≈ 4.45 µM) | MIC [2]: 12.5 µg/mL (≈ 35.6 µM) | MIC [3]: 6.25 µg/mL (≈ 17.8 µM)

C=Cn1cc(C(=O)O)c(=O)c2cc(F)c(N3CCN(C)CC3)nc21
MIC [1]: 0.2 µg/mL (≈ 0.602 µM) | ED50 [6]: 1.1 mg/kg | MIC [2]: 0.78 µg/mL (≈ 2.35 µM) | MIC [3]: 3.13 µg/mL (≈ 9.42 µM) | ED50 [7]: 10.5 mg/kg | ED50 [5]: 3.7 mg/kg

CCn1cc(C(=O)O)c(=O)c2cc(N)c(N3CCN(C)CC3)nc21
MIC [1]: 1.56 µg/mL (≈ 4.71 µM) | MIC [2]: 12.5 µg/mL (≈ 37.7 µM) | MIC [3]: 25 µg/mL (≈ 75.4 µM)

CCn1cc(C(=O)O)c(=O)c2cc(F)c(N3CCCCCCC3)nc21
MIC [1]: 25 µg/mL (≈ 72 µM) | MIC [2]: > 100 µg/mL | MIC [3]: 12.5 µg/mL (≈ 36 µM)

CCC(C)N1CCN(c2nc3c(cc2F)c(=O)c(C(=O)O)cn3CC)CC1 (configuration not stated)
MIC [1]: 3.13 µg/mL (≈ 8.31 µM) | MIC [2]: 25 µg/mL (≈ 66.4 µM) | MIC [3]: 1.56 µg/mL (≈ 4.14 µM)

CCCN1CCN(c2nc3c(cc2F)c(=O)c(C(=O)O)cn3CC)CC1
MIC [1]: 1.56 µg/mL (≈ 4.3 µM) | MIC [2]: 12.5 µg/mL (≈ 34.5 µM) | MIC [3]: 1.56 µg/mL (≈ 4.3 µM)

O=C(O)c1cn(CCF)c2nc(N3CCNCC3)c(F)cc2c1=O
MIC [1]: 0.2 µg/mL (≈ 0.591 µM) | MIC [2]: 0.78 µg/mL (≈ 2.31 µM) | MIC [3]: 0.39 µg/mL (≈ 1.15 µM)

CCn1cc(C(=O)O)c(=O)c2cc([N+](=O)[O-])c(N3CCCC3)nc21
MIC [1]: 100 µg/mL (≈ 301 µM) | MIC [2]: > 100 µg/mL | MIC [3]: 25 µg/mL (≈ 75.2 µM)

CCCCN1CCN(c2nc3c(cc2F)c(=O)c(C(=O)O)cn3CC)CC1
MIC [1]: 3.13 µg/mL (≈ 8.31 µM) | MIC [2]: 25 µg/mL (≈ 66.4 µM) | MIC [3]: 3.13 µg/mL (≈ 8.31 µM)

CCn1cc(C(=O)O)c(=O)c2cc(C#N)c(N3CCN(C)CC3)nc21
MIC [1]: 1.56 µg/mL (≈ 4.57 µM) | MIC [2]: 12.5 µg/mL (≈ 36.6 µM) | MIC [3]: 12.5 µg/mL (≈ 36.6 µM)

CCn1cc(C(=O)O)c(=O)c2cc(C#N)c(N3CCCC3)nc21
MIC [1]: 12.5 µg/mL (≈ 40 µM) | MIC [2]: 25 µg/mL (≈ 80 µM) | MIC [3]: 3.13 µg/mL (≈ 10 µM)

CCn1cc(C(=O)O)c(=O)c2ccc(N3CCCC3)nc21
MIC [1]: 25 µg/mL (≈ 87 µM) | MIC [2]: > 100 µg/mL | MIC [3]: 12.5 µg/mL (≈ 43.5 µM)

CCn1cc(C(=O)O)c(=O)c2cc(F)c(N3CCNC(=O)C3)nc21
MIC [1]: 0.78 µg/mL (≈ 2.33 µM) | MIC [2]: 12.5 µg/mL (≈ 37.4 µM) | MIC [3]: 6.25 µg/mL (≈ 18.7 µM)

CCn1cc(C(=O)O)c(=O)c2cc(F)c(N3CCCC3)nc21
MIC [1]: 1.56 µg/mL (≈ 5.11 µM) | MIC [2]: 3.13 µg/mL (≈ 10.3 µM) | MIC [3]: 0.39 µg/mL (≈ 1.28 µM)

CCn1cc(C(=O)O)c(=O)c2cc(C#N)c(N3CCNCC3)nc21
MIC [1]: 1.56 µg/mL (≈ 4.77 µM) | MIC [2]: 6.25 µg/mL (≈ 19.1 µM) | MIC [3]: 6.25 µg/mL (≈ 19.1 µM)
